{"source": "ChEMBL document CHEMBL4359831", "about": "“Chemoproteomics of an Indole-Based Quinone Epoxide Identifies Druggable Vulnerabilities in Vancomycin-Resistant Staphylococcus aureus” (J Med Chem, 2019)", "key": {"[1]": {"assay": "Selectivity index, ratio of CC50 for African green monkey Vero cells to MIC90 for Staphylococcus aureus ATCC 29213", "type": "toxicity", "details": "read-out: Selectivity Index"}, "Staphylococcus aureus [2]": {"system": "Staphylococcus aureus", "assay": "Bactericidal activity against Staphylococcus aureus ATCC 29213 at 1 to 10 times MIC preincubated up to 24 hrs under shaking condition followed by bacterial plating on Tryptic Soy agar and measured after 18 to 20 hrs by time kill assay", "type": "functional, organism-based"}, "Staphylococcus aureus [3]": {"system": "Staphylococcus aureus", "assay": "Binding affinity to Staphylococcus aureus ATCC 29213 DNA polymerase III subunit beta at 10 uM in presence of 9-(Pent-4-yn-1-yl)-1a,10a-dihydro-2H-oxireno[2',3':4,5]-benzo[1,2-a]carbazole-2,10(9H)-dione after 1 hr by biotin-azide fluorescence dependent LC-MS/MS-based ABPP assay", "procedure,_shortened": "(§1)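 Competitive LC–MS/MS ABPP on S. aureus soluble proteome. Pretreatment 1 h with DMSO, compound (10 μM), comparator (10 μM) or iodoacetamide (10 mM). Chase with alkyne probe (10 μM, 1 h), then Cu-catalysed click with biotin-azide and LC–MS/MS. Targets were proteins at ratio ≤0.1 versus DMSO in the compound and IAM groups and ~1 in the comparator group.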"}, "Staphylococcus aureus [4]": {"system": "Staphylococcus aureus", "assay": "Antibacterial activity against vancomycin-resistant Staphylococcus aureus SA-HIP-11983 after 16 to 18 hrs by CLSI M07-A10 protocol based dilution method", "type": "functional"}, "Staphylococcus aureus [5]": {"system": "Staphylococcus aureus", "assay": "Antibacterial activity against vancomycin-resistant Staphylococcus aureus HIP14300 after 16 to 18 hrs by CLSI M07-A10 protocol based dilution method", "type": "functional"}, "Staphylococcus aureus [6]": {"system": "Staphylococcus aureus", "assay": "Binding affinity to Staphylococcus aureus ATCC 29213 Methionine aminopeptidase at 10 uM in presence of 9-(Pent-4-yn-1-yl)-1a,10a-dihydro-2H-oxireno[2',3':4,5]-benzo[1,2-a]carbazole-2,10(9H)-dione after 1 hr by biotin-azide fluorescence dependent LC-MS/MS-based ABPP assay", "procedure,_shortened": "as §1"}, "Staphylococcus aureus [7]": {"system": "Staphylococcus aureus", "assay": "Antibacterial activity against vancomycin-resistant Staphylococcus aureus SA-HIP-15178 after 16 to 18 hrs by CLSI M07-A10 protocol based dilution method", "type": "functional"}, "[8]": {"assay": "Cytotoxicity against African green monkey Vero cells after 72 hrs by MTT assay", "type": "cell-based", "details": "chlorocebus sabaeus"}, "Staphylococcus aureus [9]": {"system": "Staphylococcus aureus", "assay": "Binding affinity to Staphylococcus aureus ATCC 29213 Thioredoxin at 10 uM in presence of 9-(Pent-4-yn-1-yl)-1a,10a-dihydro-2H-oxireno[2',3':4,5]-benzo[1,2-a]carbazole-2,10(9H)-dione after 1 hr by biotin-azide fluorescence dependent LC-MS/MS-based ABPP assay", "procedure,_shortened": "as §1"}, "Staphylococcus aureus [10]": {"system": "Staphylococcus aureus", "assay": "Binding affinity to Staphylococcus aureus ATCC 29213 Transcriptional regulator at 10 uM in presence of 9-(Pent-4-yn-1-yl)-1a,10a-dihydro-2H-oxireno[2',3':4,5]-benzo[1,2-a]carbazole-2,10(9H)-dione after 1 hr by biotin-azide fluorescence dependent LC-MS/MS-based ABPP assay", "procedure,_shortened": "as §1"}, "Escherichia coli": {"system": "Escherichia coli", "assay": "Antibacterial activity against Escherichia coli ATCC 25922 after 16 to 18 hrs by CLSI M07-A10 protocol based dilution method", "type": "functional"}, "Staphylococcus aureus [11]": {"system": "Staphylococcus aureus", "assay": "Antibacterial activity against Staphylococcus aureus ATCC 29213 after 16 to 18 hrs by CLSI M07-A10 protocol based dilution method", "type": "functional", "procedure,_shortened": "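MIC against ATCC 29213 determined by a previously described protocol; values in μg/mL.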"}, "Staphylococcus aureus [12]": {"system": "Staphylococcus aureus", "assay": "Binding affinity to Staphylococcus aureus ATCC 29213 Heme peroxidase at 10 uM in presence of 9-(Pent-4-yn-1-yl)-1a,10a-dihydro-2H-oxireno[2',3':4,5]-benzo[1,2-a]carbazole-2,10(9H)-dione after 1 hr by biotin-azide fluorescence dependent LC-MS/MS-based ABPP assay", "procedure,_shortened": "as §1"}, "Pseudomonas aeruginosa": {"system": "Pseudomonas aeruginosa", "assay": "Antibacterial activity against Pseudomonas aeruginosa ATCC 27853 after 16 to 18 hrs by CLSI M07-A10 protocol based dilution method", "type": "functional"}, "Acinetobacter baumannii": {"system": "Acinetobacter baumannii", "assay": "Antibacterial activity against Acinetobacter baumannii BAA-1605 after 16 to 18 hrs by CLSI M07-A10 protocol based dilution method", "type": "functional"}, "Staphylococcus aureus [13]": {"system": "Staphylococcus aureus", "assay": "Bactericidal activity against vancomycin-resistant Staphylococcus aureus HIP11714 at 10 times MIC measured up to 24 hrs by time kill assay", "type": "functional, organism-based"}, "[14]": {"assay": "L-cysteine reactivity in pH 7.4 phosphate buffer at 100 uM preincubated for 1 hr followed by mono-bromobimane addition and measured after 30 mins by fluorescence based competition assay"}}, "note": "Calls of active or inactive are those of the source. No cut-off for these calls is given here."}
{"smiles": "CC(C)n1c2ccccc2c2ccc3c(c21)C(=O)C1OC1C3=O", "note": "(configuration not stated)", "values": [{"measurement": "selectivity ratio", "setting": "[1]", "result": "> 200"}, {"measurement": "Activity", "setting": "Staphylococcus aureus [2]", "result": "Active"}, {"measurement": "Activity", "setting": "Staphylococcus aureus [3]", "result": "Active"}, {"measurement": "MIC", "setting": "Staphylococcus aureus [4]", "result": 0.5, "unit": "µg/mL"}, {"measurement": "MIC", "setting": "Staphylococcus aureus [5]", "result": 0.5, "unit": "µg/mL"}, {"measurement": "Activity", "setting": "Staphylococcus aureus [6]", "result": "Active"}, {"measurement": "MIC", "setting": "Staphylococcus aureus [7]", "result": 0.5, "unit": "µg/mL"}, {"measurement": "CC50 at 72 h", "setting": "[8]", "result": "> 25", "unit": "µg/mL"}, {"measurement": "Activity", "setting": "Staphylococcus aureus [9]", "result": "Active"}, {"measurement": "Activity", "setting": "Staphylococcus aureus [10]", "result": "Active"}, {"measurement": "MIC", "setting": "Escherichia coli", "result": 64, "unit": "µg/mL"}, {"measurement": "MIC", "setting": "Staphylococcus aureus [11]", "result": "0.125 to 0.5", "unit": "µg/mL"}, {"measurement": "Activity", "setting": "Staphylococcus aureus [12]", "result": "Active"}, {"measurement": "MIC", "setting": "Pseudomonas aeruginosa", "result": 64, "unit": "µg/mL"}, {"measurement": "MIC", "setting": "Acinetobacter baumannii", "result": 64, "unit": "µg/mL"}, {"measurement": "Activity", "setting": "Staphylococcus aureus [13]", "result": "Active"}, {"measurement": "Activity", "setting": "[14]", "result": "Active"}]}
